Results from ChEMBL document CHEMBL1126989, “Synthesis and cytotoxicity of 1,6,7,8-substituted 2-(4'-substituted phenyl)-4-quinolones and related compounds: identification as antimitotic agents interacting with tubulin” (J Med Chem, 1993).
Converted amounts (≈) assume the structure as drawn.

Test system: HCC 2998
Experiment: Inhibition of in vitro cell growth which reduces cell growth to 50% of level at start of experiment in colon HCC2998 cell line
Format: functional, Homo sapiens
Settings: not given
How it was run: (§1)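 NCI in vitro disease-oriented screen across about 60 human tumour cell lines. The value is the LC50-type level: the drug concentration that cuts cell number to 50% of the count at the start of the experiment. Values are averages of 2 assays.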

| Structure (SMILES) | LC50 |
| --- | --- |
| Oc1cc(-c2ccccc2)nc2ccc(Cl)cc12 | >-5 |
| COc1ccc2nc(-c3ccccc3)cc(O)c2c1 | >-4 |
| Oc1cc(-c2ccccc2)nc2cc(F)ccc12 | >-4 |

Test system: not listed separately
Experiment: (§2) Inhibition of in vitro cell growth which reduces cell growth to 50% of level at start of experiment in colon KM-20L2 cell line
Format: functional, Homo sapiens
Settings: not given
How it was run: as §1

| Structure (SMILES) | LC50 |
| --- | --- |
| Oc1cc(-c2ccccc2)nc2ccc(Cl)cc12 | -4 |

Test system: KM-20L2
Experiment: as §2
Format: functional, Homo sapiens
Settings: not given
How it was run: as §1

| Structure (SMILES) | LC50 |
| --- | --- |
| COc1ccc2nc(-c3ccccc3)cc(O)c2c1 | -4.6 |
| Oc1cc(-c2ccccc2)nc2cc(F)ccc12 | -5.6 |

Test system: COLO 205
Experiment: Inhibition of in vitro cell growth which reduces cell growth to 50% of level at start of experiment in colon COLO-205 cell line
Format: functional, Homo sapiens
Settings: not given
How it was run: as §1

| Structure (SMILES) | LC50 |
| --- | --- |
| Oc1cc(-c2ccccc2)nc2ccc(Cl)cc12 | -4 |
| COc1ccc2nc(-c3ccccc3)cc(O)c2c1 | -4.4 |

Test system: HCT-8
Experiment: Cytotoxicity in vitro expressed as 50% reduction in cell number after a 3-day incubation, in human ileocecal carcinoma HCT-8 cell line
Format: functional, cell-based
Settings: HCT-8, 72 h
How it was run: (§3)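 Cell lines adapted to antibiotic-free RPMI-1640 with 10% fetal calf serum; ca. 1×10^5 cells per well, overnight stabilization, then serial dilutions added, quadruplicate per concentration; medium-only controls. After 3-4 days, MTT added and incubated overnight; formazan dissolved in DMSO, absorbance at 570 nm. EC50 calculated from two data points bracketing 50% growth inhibition. Actinomycin as positive control.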

| Structure (SMILES) | EC50 [µg/mL] |
| --- | --- |
| CC(C)Oc1cc(-c2ccccc2)nc2ccccc12 | > 10 |
| Oc1ccc2c(O)cc(-c3ccccc3)nc2c1 | > 10 |
| Cn1c(-c2ccc(O)cc2)cc(=O)c2ccccc21 | 5.71 (≈ 22.7 µM) |
| Oc1cc(-c2ccccc2)nc2ccc(Cl)cc12 | 0.7 (≈ 2.74 µM) |
| COc1ccc2nc(-c3ccccc3)cc(O)c2c1 | 1 (≈ 3.98 µM) |
| Oc1cc(-c2ccccc2)nc2cc(F)ccc12 | 3.45 (≈ 14.4 µM) |

Test system: SF-539
Experiment: Inhibition of in vitro cell growth which reduces cell growth to 50% of level at start of experiment in CNS SF-539 cell line(<-4 in one experiment, >-4 in other experiment)
Format: functional, Homo sapiens
Settings: not given
How it was run: as §1

| Structure (SMILES) | LC50 |
| --- | --- |
| Oc1cc(-c2ccccc2)nc2cc(F)ccc12 | >-4 |

Biological target: T1, Tubulin (Bos taurus) (UniProt Q6B856+Q862L2+Q862F3)
Experiment: Percentage inhibition of colchicine binding by derivatives of 2-phenyl-4-quinolone at the ratio of 10:1
Format: protein assay
Settings: concentration not given here

| Structure (SMILES) | inhibition [%] |
| --- | --- |
| Oc1cc(-c2ccccc2)nc2ccc(Cl)cc12 | 21 |

Test system: HT-29
Experiment: Inhibition of in vitro cell growth which reduces cell growth to level at start of experiment in colon HT-29 cell line
Format: functional, Homo sapiens
Settings: not given

| Structure (SMILES) | TGI |
| --- | --- |
| Oc1cc(-c2ccccc2)nc2ccc(Cl)cc12 | -4.9 |
| COc1ccc2nc(-c3ccccc3)cc(O)c2c1 | -6.1 |
| Oc1cc(-c2ccccc2)nc2cc(F)ccc12 | -5.6 |

Test system: COLO 205
Experiment: Inhibition of in vitro cell growth which reduces cell growth to level at start of experiment in colon COLO-205 cell line
Format: functional, Homo sapiens
Settings: not given

| Structure (SMILES) | TGI |
| --- | --- |
| Oc1cc(-c2ccccc2)nc2ccc(Cl)cc12 | -5.6 |
| COc1ccc2nc(-c3ccccc3)cc(O)c2c1 | -6.1 |
| Oc1cc(-c2ccccc2)nc2cc(F)ccc12 | -6.1 |

Test system: SF-539
Experiment: Inhibition of in vitro cell growth which reduces cell growth to level at start of experiment in CNS SF-539 cell line
Format: functional, Homo sapiens
Settings: not given

| Structure (SMILES) | TGI |
| --- | --- |
| Oc1cc(-c2ccccc2)nc2ccc(Cl)cc12 | -5.4 |
| COc1ccc2nc(-c3ccccc3)cc(O)c2c1 | -6.2 |
| Oc1cc(-c2ccccc2)nc2cc(F)ccc12 | -6 |

Test system: SF-539
Experiment: Inhibition of in vitro cell growth which reduces cell growth to 50% of level at start of experiment in CNS SF-539 cell line
Format: functional, Homo sapiens
Settings: not given
How it was run: as §1

| Structure (SMILES) | LC50 |
| --- | --- |
| Oc1cc(-c2ccccc2)nc2ccc(Cl)cc12 | >-4 |
| COc1ccc2nc(-c3ccccc3)cc(O)c2c1 | -4.4 |

Biological target: T1, Tubulin (Bos taurus)
Experiment: Percentage inhibition of colchicine binding by derivatives of 2-phenyl-4-quinolone at the ratio of 1:1
Format: protein assay
Settings: concentration not given here

| Structure (SMILES) | inhibition [%] |
| --- | --- |
| Oc1cc(-c2ccccc2)nc2ccc(Cl)cc12 | 6 |

Test system: HT-29
Experiment: Inhibition of in vitro cell growth which reduces cell growth to 50% of level at start of experiment in colon HT-29 cell line
Format: functional, Homo sapiens
Settings: not given
How it was run: as §1

| Structure (SMILES) | LC50 |
| --- | --- |
| Oc1cc(-c2ccccc2)nc2ccc(Cl)cc12 | >-4 |
| COc1ccc2nc(-c3ccccc3)cc(O)c2c1 | >-4 |
| Oc1cc(-c2ccccc2)nc2cc(F)ccc12 | >-4 |

Test system: L1210 (1565)
Experiment: Cytotoxicity in vitro expressed as 50% reduction in cell number after a 3-day incubation, in murine leukemia L-1210 cell line
Format: functional, cell-based
Settings: Mus musculus, 72 h
How it was run: as §3

| Structure (SMILES) | EC50 [µg/mL] |
| --- | --- |
| CC(C)Oc1cc(-c2ccccc2)nc2ccccc12 | > 10 |
| Oc1ccc2c(O)cc(-c3ccccc3)nc2c1 | 0.45 (≈ 1.9 µM) |
| Cn1c(-c2ccc(O)cc2)cc(=O)c2ccccc21 | > 10 |
| Oc1cc(-c2ccccc2)nc2ccc(Cl)cc12 | 0.5 (≈ 1.96 µM) |
| COc1ccc2nc(-c3ccccc3)cc(O)c2c1 | 0.06 (≈ 0.239 µM) |
| Oc1cc(-c2ccccc2)nc2cc(F)ccc12 | 0.16 (≈ 0.669 µM) |

Test system: A549
Experiment: Cytotoxicity in vitro expressed as 50% reduction in cell number after a 3-day incubation, in human lung carcinoma A-549 cell line
Format: functional, cell-based
Settings: A549, 72 h
How it was run: as §3

| Structure (SMILES) | EC50 [µg/mL] |
| --- | --- |
| CC(C)Oc1cc(-c2ccccc2)nc2ccccc12 | > 10 |
| Oc1ccc2c(O)cc(-c3ccccc3)nc2c1 | 0.81 (≈ 3.41 µM) |
| Cn1c(-c2ccc(O)cc2)cc(=O)c2ccccc21 | > 10 |
| Oc1cc(-c2ccccc2)nc2ccc(Cl)cc12 | 0.51 (≈ 1.99 µM) |
| COc1ccc2nc(-c3ccccc3)cc(O)c2c1 | 0.19 (≈ 0.756 µM) |
| Oc1cc(-c2ccccc2)nc2cc(F)ccc12 | 0.96 (≈ 4.01 µM) |

Test system: P388
Experiment: Cytotoxicity in vitro expressed as 50% reduction in cell number after a 3-day incubation, in murine leukemia P-388 cell line
Format: functional, cell-based
Settings: Mus musculus, P388, 72 h
How it was run: as §3

| Structure (SMILES) | EC50 [µg/mL] |
| --- | --- |
| CC(C)Oc1cc(-c2ccccc2)nc2ccccc12 | > 10 |
| Oc1ccc2c(O)cc(-c3ccccc3)nc2c1 | 0.81 (≈ 3.41 µM) |
| Cn1c(-c2ccc(O)cc2)cc(=O)c2ccccc21 | > 10 |
| Oc1cc(-c2ccccc2)nc2ccc(Cl)cc12 | 0.84 (≈ 3.29 µM) |
| COc1ccc2nc(-c3ccccc3)cc(O)c2c1 | 0.33 (≈ 1.31 µM) |
| Oc1cc(-c2ccccc2)nc2cc(F)ccc12 | 0.29 (≈ 1.21 µM) |

Biological target: T1, Tubulin (Bos taurus)
Experiment: Percentage inhibition of colchicine binding(1:1 ratio of inhibitor: colchicine)
Format: protein assay
Settings: concentration not given here

| Structure (SMILES) | inhibition [%] |
| --- | --- |
| COc1ccc2nc(-c3ccccc3)cc(O)c2c1 | 8 |
| Oc1cc(-c2ccccc2)nc2cc(F)ccc12 | 7 |

Biological target: T1, Tubulin (Bos taurus)
Experiment: Percentage inhibition of colchicine binding(10:1 ratio of inhibitor: colchicine)
Format: protein assay
Settings: concentration not given here

| Structure (SMILES) | inhibition [%] |
| --- | --- |
| COc1ccc2nc(-c3ccccc3)cc(O)c2c1 | 53 |
| Oc1cc(-c2ccccc2)nc2cc(F)ccc12 | 34 |

Test system: not listed separately
Experiment: (§4) Inhibition of in vitro cell growth which reduces cell growth to level at start of experiment in colon KM-20L2 cell line
Format: functional, Homo sapiens
Settings: not given

| Structure (SMILES) | TGI |
| --- | --- |
| Oc1cc(-c2ccccc2)nc2ccc(Cl)cc12 | -5.4 |

Test system: KM-20L2
Experiment: as §4
Format: functional, Homo sapiens
Settings: not given

| Structure (SMILES) | TGI |
| --- | --- |
| COc1ccc2nc(-c3ccccc3)cc(O)c2c1 | -5.9 |
| Oc1cc(-c2ccccc2)nc2cc(F)ccc12 | -6.3 |

Test system: KB
Experiment: Cytotoxicity in vitro expressed as 50% reduction in cell number after a 3-day incubation, in human epidermoid carcinoma KB cell line
Format: functional, cell-based
Settings: 72 h
How it was run: as §3

| Structure (SMILES) | EC50 [µg/mL] |
| --- | --- |
| CC(C)Oc1cc(-c2ccccc2)nc2ccccc12 | 4.2 (≈ 15.9 µM) |
| Oc1ccc2c(O)cc(-c3ccccc3)nc2c1 | 0.55 (≈ 2.32 µM) |
| Cn1c(-c2ccc(O)cc2)cc(=O)c2ccccc21 | > 10 |
| Oc1cc(-c2ccccc2)nc2ccc(Cl)cc12 | 0.49 (≈ 1.92 µM) |
| COc1ccc2nc(-c3ccccc3)cc(O)c2c1 | 0.08 (≈ 0.318 µM) |
| Oc1cc(-c2ccccc2)nc2cc(F)ccc12 | < 0.1 |

Biological target: Tubulin beta chain (Bos taurus, UniProt Q6B856)
Experiment: (§5) Inhibition of tubulin polymerization
Format: functional
Settings: not given
How it was run: (§6)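 Bovine brain tubulin 1.0 mg/mL (10 μM) with 1.0 M repurified monosodium glutamate, 1.0 mM MgCl2, 4% DMSO and drug; preincubated 15 min at 37 °C, chilled, GTP added; turbidity at 350 nm after jump from 0 to 37 °C, followed 20 min.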

Sequence of Tubulin beta chain (Q6B856 whole entry): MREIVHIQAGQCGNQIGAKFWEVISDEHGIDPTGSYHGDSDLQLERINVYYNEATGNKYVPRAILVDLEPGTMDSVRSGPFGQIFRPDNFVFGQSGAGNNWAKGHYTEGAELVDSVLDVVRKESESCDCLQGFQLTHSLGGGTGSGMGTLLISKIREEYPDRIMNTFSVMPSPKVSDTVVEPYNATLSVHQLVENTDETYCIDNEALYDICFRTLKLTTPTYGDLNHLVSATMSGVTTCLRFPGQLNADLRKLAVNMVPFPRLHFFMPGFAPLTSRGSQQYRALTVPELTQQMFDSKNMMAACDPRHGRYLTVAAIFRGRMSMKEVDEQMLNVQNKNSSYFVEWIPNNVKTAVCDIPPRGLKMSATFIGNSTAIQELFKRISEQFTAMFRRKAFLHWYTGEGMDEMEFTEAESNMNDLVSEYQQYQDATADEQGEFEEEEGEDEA

| Structure (SMILES) | IC50 [µM] |
| --- | --- |
| Oc1ccc2c(O)cc(-c3ccccc3)nc2c1 | 3.4 |
| Oc1cc(-c2ccccc2)nc2ccc(Cl)cc12 | 3.2 |
| COc1ccc2nc(-c3ccccc3)cc(O)c2c1 | 2.7 |
| Oc1cc(-c2ccccc2)nc2cc(F)ccc12 | 3.7 |

Biological target: Tubulin
Experiment: as §5
Format: functional
Settings: not given
How it was run: as §6

| IC50 [µM] | Structure (SMILES) |
| --- | --- |
| > 40 | Cn1c(-c2ccc(O)cc2)cc(=O)c2ccccc21 |

Test system: RPMI-7951
Experiment: Cytotoxicity in vitro expressed as 50% reduction in cell number after a 3-day incubation, in human melanoma RPMI-7951 cell line
Format: functional, cell-based
Settings: RPMI-7951, 72 h
How it was run: as §3

| Structure (SMILES) | EC50 [µg/mL] |
| --- | --- |
| Oc1ccc2c(O)cc(-c3ccccc3)nc2c1 | 0.52 (≈ 2.19 µM) |
| Cn1c(-c2ccc(O)cc2)cc(=O)c2ccccc21 | > 10 |
| Oc1cc(-c2ccccc2)nc2ccc(Cl)cc12 | 0.64 (≈ 2.5 µM) |
| COc1ccc2nc(-c3ccccc3)cc(O)c2c1 | 0.36 (≈ 1.43 µM) |
| Oc1cc(-c2ccccc2)nc2cc(F)ccc12 | 0.37 (≈ 1.55 µM) |

Test system: COLO 205
Experiment: Inhibition of in vitro cell growth which reduces cell growth to 50% of level at start of experiment in colon COLO-205 cell line (<-4 in one experiment, >-4 in other experiment)
Format: functional, Homo sapiens
Settings: not given
How it was run: as §1

| Structure (SMILES) | LC50 |
| --- | --- |
| Oc1cc(-c2ccccc2)nc2cc(F)ccc12 | -4 |

Test system: HCC 2998
Experiment: Inhibition of in vitro cell growth which reduces cell growth to level at start of experiment in colon HCC2998 cell line
Format: functional, Homo sapiens
Settings: not given

| Structure (SMILES) | TGI |
| --- | --- |
| Oc1cc(-c2ccccc2)nc2ccc(Cl)cc12 | -5 |
| COc1ccc2nc(-c3ccccc3)cc(O)c2c1 | -6.2 |
| Oc1cc(-c2ccccc2)nc2cc(F)ccc12 | -5.6 |
